Measured values from ChEMBL document CHEMBL4312005, “Optimization of pyrrolizine-based Schiff bases with 4-thiazolidinone motif: Design, synthesis and investigation of cytotoxicity and anti-inflammatory potency” (Eur J Med Chem, 2020).

Assays:
MCF7 [1] = assay: Antiproliferative activity against human MCF7 cells assessed as cell viability at 5 uM incubated for 48 hrs by MTT assay (reference value: 100 %); assay type: functional; conditions: MCF7, 48 h, read-out: Activity
Summary of the method: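 Preliminary single-dose screen by MTT assay. MCF-7 cells grown in DMEM/10% FBS were exposed to 5 μM compound for 48 h, and growth% was determined. Values are mean ± S.D., n = 6.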

[2] = Selectivity index, ratio of IC50 for cytotoxicity against human MRC5 cells to IC50 for antiproliferative activity against human HT-29 cells; conditions: MRC5 cells versus HT-29 cells
MCF7 [3] = assay: Antiproliferative activity against human MCF7 cells assessed as reduction in cell growth incubated for 72 hrs by MTT assay; assay type: functional, cell-based; conditions: MCF7, 72 h
Summary of the method: (§1)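 MTT assay on MCF-7, A2780, HT29 and normal MRC5 fibroblast lines (ATCC) grown in DMEM with 10% FBS. Cells exposed to compounds for 72 h, then reduced MTT read at 570 nm.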

[4] = Selectivity index, ratio of IC50 for cytotoxicity against human MRC5 cells to IC50 for antiproliferative activity against human MCF7 cells; conditions: MRC5 cells versus MCF7 cells
[5] = Selectivity index, ratio of IC50 for cytotoxicity against human MRC5 cells to IC50 for antiproliferative activity against human A2780 cells; conditions: MRC5 cells versus A2780 cells
MRC5 = assay: Cytotoxicity against human MRC5 cells assessed as reduction in cell growth incubated for 72 hrs by MTT assay; assay type: cell-based; conditions: MRC5, 72 h; summary of the method: as §1
[6] = molecular target: Prostaglandin G/H synthase 1 (Homo sapiens, UniProt P23219); assay: Inhibition of human COX1 using arachidonic acid as substrate incubated for 2 mins by ELISA method
A2780 = assay: Antiproliferative activity against human A2780 cells assessed as reduction in cell growth incubated for 72 hrs by MTT assay; assay type: functional, cell-based; conditions: A2780, 72 h; summary of the method: as §1
HT-29 = assay: Antiproliferative activity against human HT-29 cells assessed as reduction in cell growth incubated for 72 hrs by MTT assay; assay type: functional, cell-based; conditions: HT-29, 72 h; summary of the method: as §1
Rattus norvegicus [7] = assay: Antiinflammatory activity against albino rats assessed as inhibition of carrageenan-induced paw edema at 0.5 mmol, po measured after 2 hrs relative to control; assay type: functional
Summary of the method: (§2)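 Carrageenan rat paw edema (Winter method) in male and female adult albino rats (100-140 g). […] Swelling inhibition expressed as % of control at 2-4 h after carrageenan injection.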

Rattus norvegicus [8] = assay: Antiinflammatory activity against albino rats assessed as inhibition of carrageenan-induced paw edema at 0.5 mmol, po measured after 4 hrs relative to control; assay type: functional; summary of the method: as §2

Sequence of Prostaglandin G/H synthase 1 (P23219 whole entry): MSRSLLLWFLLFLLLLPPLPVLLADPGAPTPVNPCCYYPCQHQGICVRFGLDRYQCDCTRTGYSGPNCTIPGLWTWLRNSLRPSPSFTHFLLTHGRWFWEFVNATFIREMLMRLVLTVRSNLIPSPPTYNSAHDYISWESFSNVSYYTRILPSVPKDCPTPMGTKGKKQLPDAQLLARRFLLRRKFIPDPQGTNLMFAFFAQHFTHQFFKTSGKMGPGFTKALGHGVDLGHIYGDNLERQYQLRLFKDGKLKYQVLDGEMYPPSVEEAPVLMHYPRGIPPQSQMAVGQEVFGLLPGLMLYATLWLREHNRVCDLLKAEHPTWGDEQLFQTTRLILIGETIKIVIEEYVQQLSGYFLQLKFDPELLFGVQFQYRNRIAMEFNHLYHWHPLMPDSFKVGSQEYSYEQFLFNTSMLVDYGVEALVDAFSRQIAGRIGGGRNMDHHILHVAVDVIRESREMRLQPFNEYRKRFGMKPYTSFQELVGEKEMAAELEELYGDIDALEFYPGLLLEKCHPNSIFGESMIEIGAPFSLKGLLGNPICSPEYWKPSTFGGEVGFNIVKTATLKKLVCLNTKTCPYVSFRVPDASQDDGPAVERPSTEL

`CC/C=N/c1c(C#N)c2n(c1C(=O)Nc1ccc(Br)cc1)CCC2` gave a viability at 5 µM (MCF7 [1]) of 49%, a selectivity ratio [2] of 24 to 152 and an IC50 (MCF7 [3]) of 140 nM. For the same compound, the selectivity ratio [4] was 24 to 152, the selectivity ratio [5] was 24 to 152 and the IC50 (MRC5) was 21200 nM. It also gave an IC50 [6] of 14200 nM, an IC50 (A2780) of 270 nM and an IC50 (HT-29) of 890 nM.

`CCC1SCC(=O)N1c1c(C#N)c2n(c1C(=O)Nc1ccccc1)CCCC2` (stereo unspecified) gave an IC50 (MCF7 [3]) of 840 nM, a selectivity ratio [4] of 3 to 15 and an IC50 (MRC5) of 11100 nM. It also gave an IC50 [6] of 65400 nM, an IC50 (A2780) of 4240 nM and an IC50 (HT-29) of 2060 nM.

`CC/C=N/c1c(C#N)c2n(c1C(=O)Nc1ccc(Cl)cc1)CCC2` showed an IC50 (MCF7 [3]) of 740 nM, an IC50 (MRC5) of 170 nM and an IC50 [6] of 15600 nM. For the same compound, the “inhibition (INH)” value (Rattus norvegicus [7]) was 19.17%, the IC50 (A2780) was 580 nM and the IC50 (HT-29) was 1020 nM. For the same compound, the “inhibition (INH)” value (Rattus norvegicus [8]) was 24.06%.

Work on `N#Cc1c(/N=C/c2ccccc2)c(C(=O)Nc2ccc(Br)cc2)n2c1CCC2` yielded a viability at 5 µM (MCF7 [1]) of 73%, a selectivity ratio [2] of 2 to 52 and an IC50 (MCF7 [3]) of 500 nM. The selectivity ratio [4] was 2 to 52, the selectivity ratio [5] was 2 to 52 and the IC50 (MRC5) was 9000 nM. It also gave an IC50 [6] of over 100000 nM, an IC50 (A2780) of 4160 nM and an IC50 (HT-29) of 2970 nM.
